Measured values taken from ChEMBL document CHEMBL1134638, “Synthetic 2-aroylindole derivatives as a new class of potent tubulin-inhibitory, antimitotic agents” (J Med Chem, 2001).
≈ marks a conversion by molar mass, not a printed value.

How the values were obtained:
Tumor Cell line = assay: Mean cytotoxicity against a panel of human tumor cell lines; type: functional
In short: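 Modified propidium iodide assay quantifying dead cells by DNA/RNA staining, run on a human tumor cell panel (breast, colon, stomach, lung, melanoma, ovary, renal, soft tissue lines). Growth inhibition expressed as % T/C; IC70 per line from concentration-viability plots. Mean IC70 is the geometric mean across lines; unreached values set to the lowest or highest concentration tested.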

SK-OV-3 [1] = assay: In vitro inhibitory activity against SK-OV-3 cells using XTT proliferation assay.; type: functional, cell-based; settings: Homo sapiens
In short: (§1)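 XTT proliferation assay measuring cellular metabolic activity after 48 h incubation with compound. Compounds dissolved in DMSO at 1 mg/mL stock. IC50 or estimates obtained by nonlinear regression. Each experiment at least in duplicate.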

HeLa [2] = assay: In vitro inhibitory activity against HeLa/KB cells using XTT proliferation assay.; type: functional, cell-based; settings: Homo sapiens; in short: as §1
Tubulin beta chain [3] = molecular target: T1, Tubulin beta chain (Bos taurus, UniProt Q6B856); assay: Inhibition of tubulin polymerization.; type: functional
Tubulin = Tubulin (Bos taurus, UniProt Q6B856+Q862L2+Q862F3); assay: Inhibition of tubulin polymerization; No effect at a concentration up to 10 uM; type: functional
[4] = molecular target: Tubulin beta chain (Bos taurus) (UniProt Q6B856); assay: beta-Tubulin GTPase activity at 1 uM concentration
In short: (§2)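 MAP-free purified bovine brain tubulin (1 mg/mL) in PEM pH 6.6 with 1 mM MgCl2, 100 µM [α-32P]GTP and 1 M monosodium glutamate. Compound added beforehand, final 1% DMSO. Incubated 1 h at 37 °C, stopped with 1% SDS. GDP/GTP separated by PEI-cellulose TLC in 0.35 M (NH4)2CO3 and quantified by phosphorimager as the GDP/GTP ratio.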

[5] = molecular target: Tubulin beta chain (Bos taurus) (UniProt Q6B856); assay: beta-Tubulin GTPase activity at 10 uM concentration; in short: as §2
HeLa [6] = assay: In vitro inhibitory activity against HeLa/KB cells using XTT proliferation assay; type: functional, cell-based; settings: Homo sapiens; in short: as §1
SK-OV-3 [7] = assay: In vitro inhibitory activity against SK-OV-3 cells using XTT proliferation assay; type: functional, cell-based; settings: Homo sapiens; in short: as §1
Tubulin beta chain [8] = molecular target: T1, Tubulin beta chain; assay: Inhibition of tubulin polymerization; type: functional
In short: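 Bovine brain tubulin with MAPs, prepared by polymerization/depolymerization cycles (0.8 mg/mL), incubated with compound (4 µg/mL for screening, a concentration range for IC50). Run in PEM buffer pH 6.6 with 1 mM GTP at 37 °C for 1 h. Microtubules collected on 0.22 µm filters, stained with amido black, eluted, absorbance read at 600 nm.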

[9] = molecular target: Tubulin beta chain (Bos taurus) (UniProt Q6B856)
[10] = molecular target: Tubulin beta chain (Bos taurus) (UniProt Q6B856); remark: listed apart in the source
U373 MG [11] = assay: Cytotoxicity against U373 astrocytoma cells.; type: functional, cell-based, U-373MG ATCC; settings: Homo sapiens; in short: as §1
U373 MG [12] = assay: Cell cycle arrest activity against U373 astrocytoma cells.; type: functional, cell-based, U-373MG ATCC; settings: Homo sapiens
In short: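 U373 cells (5 × 10^6) exposed to compound for 24 h at 37 °C, trypsinised, washed in PBS, fixed in 80% methanol 30 min on ice. Stained with 20 µg/mL propidium iodide plus 1 mg/mL RNase A in PBS/0.1% saponin, 30 min at 37 °C. DNA content read by flow cytometry; G2/M fraction modelled. IC50 by nonlinear regression of dose-response.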

Sequence of Tubulin beta chain (Bos taurus) (Q6B856 whole entry): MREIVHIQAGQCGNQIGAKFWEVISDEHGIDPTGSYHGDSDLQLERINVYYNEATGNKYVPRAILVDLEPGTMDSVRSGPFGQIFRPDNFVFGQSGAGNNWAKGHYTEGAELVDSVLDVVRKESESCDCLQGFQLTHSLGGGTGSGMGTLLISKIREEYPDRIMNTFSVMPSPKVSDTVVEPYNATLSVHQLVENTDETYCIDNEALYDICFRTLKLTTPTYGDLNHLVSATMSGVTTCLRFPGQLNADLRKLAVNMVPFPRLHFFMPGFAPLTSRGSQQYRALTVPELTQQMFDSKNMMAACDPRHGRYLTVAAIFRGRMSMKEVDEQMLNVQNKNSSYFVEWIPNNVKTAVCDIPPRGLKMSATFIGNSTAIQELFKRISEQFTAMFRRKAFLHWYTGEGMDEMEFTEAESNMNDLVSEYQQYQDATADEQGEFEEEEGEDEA
T1 sequence (Q6B856 whole entry): as above

Row | SMILES | IC50 (SK-OV-3 [1]) | IC50 (HeLa [2]) | IC50 (Tubulin beta chain [3]) | also measured
1 | COc1ccc2c(c1)cc(C(=O)c1ccccc1)n2CCN1CCOCC1 | – | – | – | IC70 (Tumor Cell line): 2.95 µg/mL (≈ 8.09 µM)
2 | CCCC(=O)Oc1cccc(C(=O)c2cc3cc(OC)ccc3[nH]2)c1 | 240 nM | 270 nM | 850 nM | –
3 | COc1cc(OC)c(OC)c(C(=O)c2cc3cc(OC)ccc3[nH]2)c1 | 9370 nM | 8790 nM | – | IC50 (Tubulin): No effect
4 | COc1cc2c(c(OC)c1OC)-c1ccc(OC)c(=O)cc1[C@@H](NC(C)=O)CC2 [COLCHICINE] | 20 nM | 23 nM | – | –
5 | COc1ccc2[nH]c(C(=O)c3cccc(OC)c3[N+](=O)[O-])cc2c1 | > 9800 nM | > 9800 nM | > 10000 nM | –
6 | COc1ccc2[nH]c(C(=O)c3cccc4ccccc34)cc2c1 | – | – | – | IC70 (Tumor Cell line): 0.88 µg/mL (≈ 2.92 µM)
7 | COc1cc(C(=O)c2cc3ccccc3[nH]2)cc(OC)c1OC | 9640 nM | 6420 nM | – | IC50 (Tubulin): No effect
8 | COc1ccc2[nH]c(C(=O)c3c(F)cccc3F)cc2c1 | 8700 nM | 6960 nM | – | IC50 (Tubulin): No effect
9 | COC(=O)Nc1nc2cc(C(=O)c3cccs3)ccc2[nH]1 | – | – | – | GTPase Activity [4]: 4.9; GTPase Activity [5]: 9
10 | COc1cccc(C(=O)c2cc3cc(C)ccc3[nH]2)c1 | > 12100 nM | > 12100 nM | > 10000 nM | –
11 | COc1ccc2[nH]c(C(=O)c3cc(C)ccc3C)cc2c1 | 720 nM | 720 nM | 5200 nM | –
12 | COc1ccc2[nH]c(C(=O)c3ccc(Cl)cc3)cc2c1 | 1750 nM | 3500 nM | 5000 nM | –
13 | COc1ccc2[nH]c(C(=O)c3ccccc3F)cc2c1 | 740 nM | 370 nM | 1000 nM | –
14 | COc1ccc2[nH]c(C(=O)c3ccc(Cl)c(Cl)c3)cc2c1 | 100 nM | 100 nM | 2500 nM | IC70 (Tumor Cell line): 1.34 µg/mL (≈ 4.19 µM)
15 | COc1ccc2[nH]c(C(=O)c3cccc(OC)c3OC)cc2c1 | 3200 nM | 6400 nM | > 10000 nM | –
16 | COc1ccc2[nH]c(C(=O)c3cccc(C(F)(F)F)c3)cc2c1 | 30 nM | 30 nM | 1500 nM | –
17 | COc1ccc2[nH]c(C(=O)c3ccccc3N)cc2c1 | 3760 nM | 3760 nM | 6700 nM | IC70 (Tumor Cell line): 1.44 µg/mL (≈ 5.41 µM)
18 | COc1ccc2[nH]c(C(=O)c3cccc([N+](=O)[O-])c3)cc2c1 | 100 nM | 100 nM | 850 nM | IC70 (Tumor Cell line): 1.4 µg/mL (≈ 4.73 µM)
19 | COc1ccc2[nH]c(C(=O)c3cccc(OCc4ccccc4)c3)cc2c1 | > 8600 nM | > 8600 nM | – | IC50 (Tubulin): No effect
20 | COc1ccc2[nH]c(C(=O)c3cccc([N+](=O)[O-])c3C)cc2c1 | > 10300 nM | > 10300 nM | > 10000 nM | –
21 | COc1ccc2[nH]c(C(=O)c3cccc(SC(F)(F)F)c3)cc2c1 | – | – | – | IC50 (HeLa [6]): 880 nM; IC50 (SK-OV-3 [7]): 630 nM; IC50 (Tubulin beta chain [8]): > 10000 nM
22 | CCc1ccc(C(=O)c2cc3cc(OC)ccc3[nH]2)cc1 | 11500 nM | 8900 nM | > 10000 nM | –
23 | CC[C@]1(O)C[C@H]2CN(CCc3c([nH]c4ccccc34)[C@@](C(=O)OC)(c3cc4c(cc3OC)N(C=O)[C@H]3[C@@](O)(C(=O)OC)[C@H](OC(C)=O)[C@]5(CC)C=CCN6CC[C@]43[C@@H]65)C2)C1 | – | – | – | GTPase Activity [9]: 0.09; GTPase Activity [10]: 5.3
24 | CCCc1ccc(C(=O)c2cc3cc(OC)ccc3[nH]2)cc1 | > 10900 nM | > 10900 nM | > 10000 nM | –
25 | COc1cccc(C(=O)c2cc3cc(OC)ccc3[nH]2)c1 | 11 nM | 11 nM | 530 nM | IC50 (U373 MG [11]): 28 nM; IC50 (U373 MG [12]): 10.7 nM; IC70 (Tumor Cell line): 0.27 µg/mL (≈ 0.96 µM)

Row | SMILES | IC50 (SK-OV-3 [1]) | IC50 (HeLa [2]) | IC50 (Tubulin beta chain [3]) | also measured
26 | COc1ccc2[nH]c(C(=O)c3ccccc3OC)cc2c1 | 110 nM | 36 nM | 1290 nM | IC70 (Tumor Cell line): 0.35 µg/mL (≈ 1.24 µM)
27 | COc1ccccc1C(=O)c1cc2cc(C)ccc2[nH]1 | 750 nM | 380 nM | 3500 nM | IC70 (Tumor Cell line): 2.03 µg/mL (≈ 7.65 µM)
28 | COc1ccccc1C(=O)c1cc2ccccc2[nH]1 | > 12700 nM | > 12700 nM | > 10000 nM | –
29 | COc1ccc2[nH]c(C(=O)c3cccc(N)c3)cc2c1 | 230 nM | 340 nM | 990 nM | –
30 | COc1ccc2[nH]c(C(=O)c3ccc(C(C)(C)C)cc3)cc2c1 | > 10400 nM | > 10400 nM | – | IC50 (Tubulin): No effect
31 | COc1ccc2[nH]c(C(=O)c3c(F)cccc3Cl)cc2c1 | > 10500 nM | > 10500 nM | > 10000 nM | –
32 | COc1ccc2[nH]c(C(=O)c3ccc(C)cc3)cc2c1 | 1880 nM | 380 nM | 1500 nM | –
33 | COc1ccc2[nH]c(C(=O)c3ccc(F)cc3)cc2c1 | 7430 nM | 5570 nM | – | –
34 | COc1ccc2[nH]c(C(=O)c3ccc(OC)c(OC)c3OC)cc2c1 | 88 nM | 59 nM | > 10000 nM | IC70 (Tumor Cell line): 0.73 µg/mL (≈ 2.14 µM)
35 | COc1ccc2[nH]c(C(=O)c3cccc(O)c3)cc2c1 | 220 nM | 220 nM | 660 nM | –
36 | COc1ccc2[nH]c(C(=O)c3cccc(N)c3C)cc2c1 | 11400 nM | 11400 nM | > 10000 nM | –
37 | COc1ccc(C(=O)c2cc3cc(OC)ccc3[nH]2)cc1 | 11400 nM | 11400 nM | – | IC50 (Tubulin): No effect
38 | COc1ccc2[nH]c(C(=O)c3cccc(SC(F)F)c3)cc2c1 | – | – | – | IC50 (HeLa [6]): 390 nM; IC50 (SK-OV-3 [7]): 360 nM; IC50 (Tubulin beta chain [8]): 2100 nM
39 | COc1cc(C(=O)c2cc3cc(C)ccc3[nH]2)cc(OC)c1OC | 30 nM | 30 nM | 860 nM | IC70 (Tumor Cell line): 1.17 µg/mL (≈ 3.6 µM)
40 | COc1cc(OC)cc(C(=O)c2cc3cc(OC)ccc3[nH]2)c1 | 19 nM | 19 nM | 810 nM | –
41 | COc1ccc2[nH]c(C(=O)c3ccc(Br)cc3)cc2c1 | 910 nM | 910 nM | 4300 nM | IC70 (Tumor Cell line): 2.56 µg/mL (≈ 7.75 µM)
42 | COc1ccc(C(=O)c2cc3cc(OC)ccc3[nH]2)c(OC)c1 | 1030 nM | 100 nM | 5600 nM | IC70 (Tumor Cell line): 1.74 µg/mL (≈ 5.59 µM)
43 | COc1ccc2[nH]c(C(=O)c3ccccc3[N+](=O)[O-])cc2c1 | > 10800 nM | > 10000 nM | > 10000 nM | –
44 | COc1ccc2[nH]c(C(=O)c3ccccc3C)cc2c1 | 380 nM | 1210 nM | 4800 nM | –
45 | CCCCCOc1ccc(C(=O)c2cc3cc(OC)ccc3[nH]2)cc1 | > 9500 nM | > 9500 nM | – | IC50 (Tubulin): No effect
46 | COc1ccc2[nH]c(C(=O)c3ccc(OC)c(OC)c3)cc2c1 | 1640 nM | 1320 nM | 810 nM | –
47 | CC(=O)O[C@H]1C(=O)[C@@]2(C)[C@H]([C@H](OC(=O)c3ccccc3)[C@]3(O)C[C@H](OC(=O)[C@H](O)[C@@H](NC(=O)c4ccccc4)c4ccccc4)C(C)=C1C3(C)C)[C@]1(OC(C)=O)CO[C@@H]1C[C@@H]2O | – | – | – | GTPase Activity [9]: 1.4; GTPase Activity [10]: 3.3
48 | COc1ccc2[nH]c(C(=O)c3cc(OC)c(OC)c(OC)c3)cc2c1 | 58 nM | 29 nM | 990 nM | IC50 (U373 MG [11]): 73 nM; IC50 (U373 MG [12]): 36.1 nM; IC70 (Tumor Cell line): 0.17 µg/mL (≈ 0.498 µM)
49 | COc1ccc2[nH]c(C(=O)c3cccc(F)c3)cc2c1 | 15 nM | 26 nM | 390 nM | –
50 | COc1ccc2[nH]c(C(=O)c3cccc(OC(F)(F)F)c3)cc2c1 | 210 nM | 270 nM | 1700 nM | –
